According to ChEMBL document CHEMBL2424621, “Discovery, synthesis and biological evaluation of cycloprotoberberine derivatives as potential antitumor agents” (Eur J Med Chem, 2013):
pIC50: −log10 of the molar value. ≈ marks a conversion by molar mass, not a printed value. Calls of active or inactive are those of the source. The calls are words filed in the database; no cut-off is given here.

Legend:
HepG2 [1] = assay: Antiproliferative activity against human HepG2 cells assessed as growth inhibition at 0.6 ug/ml after 48 hrs by SRB assay; assay type: functional; details: HepG2, 48 h, read-out: GI
How it was run: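 Single-concentration SRB screen. HepG2 cells were grown in MEM-EBSS with 10% FBS and exposed to 0.6 µg/mL compound for 48 h alongside untreated controls. Cells were fixed with TCA and stained with SRB, then read at 492 nm. Results are given as % inhibition versus control, from triplicates reported as mean and SD.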

HCT-116 [2] = assay: Antiproliferative activity against human HCT116 cells assessed as growth inhibition after 24 hrs by SRB assay; assay type: functional, cell-based; details: HCT-116, 24 h
How it was run: (§1)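 SRB assay. Cells were seeded at 4×10^3–8×10^3/mL in MEM-EBSS with 10% heat-inactivated FBS at 37 °C and 5% CO2, then treated at 0.039, 0.15, 0.63 and 2.5 µg/mL for 24 or 48 h. Cells were fixed with 50% TCA, stained with 0.4% SRB in 1% acetic acid and solubilized in 10 mM Trizma base, with absorbance read at 492 nm. IC50 is the concentration giving 50% of control cell number, from triplicates reported as mean and SD.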

HepG2 [3] = assay: Antiproliferative activity against human HepG2 cells assessed as growth inhibition after 24 hrs by SRB assay; assay type: functional, cell-based; details: HepG2, 24 h; how it was run: as §1
HCT-116 [4] = assay: Antiproliferative activity against human HCT116 cells assessed as growth inhibition after 48 hrs by SRB assay; assay type: functional, cell-based; details: HCT-116, 48 h; how it was run: as §1
HepG2 [5] = assay: Antiproliferative activity against human HepG2 cells assessed as growth inhibition after 48 hrs by SRB assay; assay type: functional, cell-based; details: HepG2, 48 h; how it was run: as §1
HCT-116 [6] = assay: Cell cycle arrest in human HCT116 cells assessed as accumulation at G2/M phase at 0.5 ug/ml after 4 hrs using propidium iodide staining by flow cytometric analysis (reference value: 22.2%); assay type: functional
[7] = target: DNA topoisomerase 2-alpha (Homo sapiens) (UniProt P11388); assay: Inhibition of human DNA topoisomerase 2 assessed as decatenation of kinetoplast DNA at 15 ug/ml after 30 mins
Chain of DNA topoisomerase 2-alpha (Homo sapiens) (P11388 whole entry): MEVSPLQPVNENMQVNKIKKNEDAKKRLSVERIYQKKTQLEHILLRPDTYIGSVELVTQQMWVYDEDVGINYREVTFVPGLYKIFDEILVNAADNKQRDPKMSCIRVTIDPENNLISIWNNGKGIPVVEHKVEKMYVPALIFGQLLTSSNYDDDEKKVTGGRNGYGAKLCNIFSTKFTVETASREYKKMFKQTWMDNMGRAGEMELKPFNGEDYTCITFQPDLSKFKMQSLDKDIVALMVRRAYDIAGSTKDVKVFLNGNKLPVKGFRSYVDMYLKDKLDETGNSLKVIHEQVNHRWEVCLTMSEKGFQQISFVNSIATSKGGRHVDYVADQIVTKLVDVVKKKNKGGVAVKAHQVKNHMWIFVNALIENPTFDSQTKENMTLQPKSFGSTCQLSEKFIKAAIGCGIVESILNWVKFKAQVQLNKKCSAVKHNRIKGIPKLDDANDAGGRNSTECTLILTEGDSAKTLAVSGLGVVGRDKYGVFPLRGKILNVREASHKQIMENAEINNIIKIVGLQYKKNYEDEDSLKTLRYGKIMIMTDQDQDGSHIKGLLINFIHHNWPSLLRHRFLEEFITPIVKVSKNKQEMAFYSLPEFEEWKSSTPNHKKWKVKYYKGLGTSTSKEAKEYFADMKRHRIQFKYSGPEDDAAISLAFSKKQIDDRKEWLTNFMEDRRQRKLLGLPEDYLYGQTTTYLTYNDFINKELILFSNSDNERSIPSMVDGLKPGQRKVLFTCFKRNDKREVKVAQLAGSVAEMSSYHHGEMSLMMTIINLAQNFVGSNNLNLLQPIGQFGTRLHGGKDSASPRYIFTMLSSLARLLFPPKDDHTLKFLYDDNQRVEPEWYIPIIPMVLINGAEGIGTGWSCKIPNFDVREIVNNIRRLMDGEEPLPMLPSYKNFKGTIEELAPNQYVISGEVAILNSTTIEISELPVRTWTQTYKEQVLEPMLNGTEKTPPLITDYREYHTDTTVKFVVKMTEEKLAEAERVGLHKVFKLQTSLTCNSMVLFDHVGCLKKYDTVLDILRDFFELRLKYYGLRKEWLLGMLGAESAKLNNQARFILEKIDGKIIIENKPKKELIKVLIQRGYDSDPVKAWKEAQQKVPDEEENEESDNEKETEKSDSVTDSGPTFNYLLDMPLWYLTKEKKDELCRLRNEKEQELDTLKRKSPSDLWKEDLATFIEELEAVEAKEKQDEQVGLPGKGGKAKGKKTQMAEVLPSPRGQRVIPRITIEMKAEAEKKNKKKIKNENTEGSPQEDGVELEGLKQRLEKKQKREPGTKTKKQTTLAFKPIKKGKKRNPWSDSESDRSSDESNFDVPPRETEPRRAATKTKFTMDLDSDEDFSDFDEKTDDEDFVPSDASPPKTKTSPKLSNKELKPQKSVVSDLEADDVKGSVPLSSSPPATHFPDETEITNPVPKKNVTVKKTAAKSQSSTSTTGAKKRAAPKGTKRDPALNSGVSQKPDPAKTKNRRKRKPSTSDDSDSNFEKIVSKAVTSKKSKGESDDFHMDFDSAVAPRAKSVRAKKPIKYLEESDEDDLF
How it was run: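 Decatenation assay with 0.15 µg kinetoplast DNA and 4 U human Top II. Buffer was 50 mM Tris-HCl pH 8, 120 mM KCl, 10 mM MgCl2, 0.5 mM ATP, 0.5 mM DTT and 30 µg/mL BSA, incubated at 37 °C for 30 min with or without compound. Reactions were stopped with Sarkosyl loading dye and run on 1% agarose in TAE at 4 V/cm for 40 min. Gels were stained with ethidium bromide and imaged under UV.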

HCT-116 [8] = assay: Cell cycle arrest in human HCT116 cells assessed as accumulation at G2/M phase at 0.5 ug/ml after 24 hrs using propidium iodide staining by flow cytometric analysis (reference value: 22.2%); assay type: functional
HCT-116 [9] = assay: Cell cycle arrest in human HCT116 cells assessed as accumulation at G0/G1 phase at 0.5 ug/ml after 12 hrs using propidium iodide staining by flow cytometric analysis (reference value: 48.7%); assay type: functional
MCF7 = assay: Antiproliferative activity against human MCF7 cells assessed as growth inhibition after 24 to 48 hrs by SRB assay; assay type: functional, cell-based
How it was run: (§2)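 Parental MCF-7 cells and doxorubicin-resistant MCF-7/ADrR cells were tested; the resistant line was maintained in medium containing DOX. Each line was treated at 0.039–2.5 µg/mL for 24 and 48 h. Growth was read by SRB staining after TCA fixation, with absorbance at 492 nm. IC50 is the concentration reducing cell number to 50% of control, from triplicates.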

HCT-116 [10] = assay: Cell cycle arrest in human HCT116 cells assessed as accumulation at S phase at 0.5 ug/ml after 24 hrs using propidium iodide staining by flow cytometric analysis (reference value: 29.1%); assay type: functional
HCT-116 [11] = assay: Cell cycle arrest in human HCT116 cells assessed as accumulation at S phase at 0.5 ug/ml after 12 hrs using propidium iodide staining by flow cytometric analysis (reference value: 29.1%); assay type: functional
HCT-116 [12] = assay: Cell cycle arrest in human HCT116 cells assessed as accumulation at G2/M phase at 0.5 ug/ml after 12 hrs using propidium iodide staining by flow cytometric analysis (reference value: 22.2%); assay type: functional
[13] = Antiproliferative activity against human MCF7/ADR cells assessed as growth inhibition after 24 to 48 hrs by SRB assay; assay type: functional, cell-based; details: NCI/ADR-RES; how it was run: as §2
[14] = target: T1, DNA topoisomerase 1 (Homo sapiens) (UniProt P11387); assay: Inhibition of human DNA topoisomerase 1 assessed as decrease in mobility of relaxed isomers of supercoiled pBR322 DNA at 15 uM after 30 mins
T1 sequence (whole entry): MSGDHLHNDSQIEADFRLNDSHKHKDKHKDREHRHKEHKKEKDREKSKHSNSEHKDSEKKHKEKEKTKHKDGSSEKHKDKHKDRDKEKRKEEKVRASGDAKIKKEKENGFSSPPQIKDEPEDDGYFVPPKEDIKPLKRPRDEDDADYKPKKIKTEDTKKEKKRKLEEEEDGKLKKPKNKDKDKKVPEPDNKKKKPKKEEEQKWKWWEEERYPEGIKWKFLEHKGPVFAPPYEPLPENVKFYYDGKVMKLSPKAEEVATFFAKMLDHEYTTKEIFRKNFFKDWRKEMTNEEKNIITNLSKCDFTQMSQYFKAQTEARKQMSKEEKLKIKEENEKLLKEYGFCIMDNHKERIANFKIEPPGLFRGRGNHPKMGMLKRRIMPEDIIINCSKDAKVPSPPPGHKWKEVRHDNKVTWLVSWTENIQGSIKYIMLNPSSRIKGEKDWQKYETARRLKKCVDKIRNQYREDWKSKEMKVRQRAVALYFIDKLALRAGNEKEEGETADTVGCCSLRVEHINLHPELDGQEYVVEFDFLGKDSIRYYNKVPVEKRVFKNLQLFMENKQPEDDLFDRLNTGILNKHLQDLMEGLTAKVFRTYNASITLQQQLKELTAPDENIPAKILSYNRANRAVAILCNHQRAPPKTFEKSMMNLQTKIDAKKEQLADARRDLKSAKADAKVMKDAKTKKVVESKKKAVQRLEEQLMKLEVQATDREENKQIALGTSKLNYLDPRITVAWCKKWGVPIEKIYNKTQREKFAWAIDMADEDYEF
How it was run: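 Gel-based relaxation assay with 1 unit human Top I. Enzyme was preincubated with compound at 37 °C for 20 min, then 0.5 µg supercoiled pBR322 DNA was added and incubated at 37 °C for 30 min. Reactions were stopped with 0.5% SDS, bromophenol blue and 15% glycerol. Relaxed and supercoiled forms were resolved by agarose electrophoresis.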

HCT-116 [15] = assay: Cell cycle arrest in human HCT116 cells assessed as accumulation at G0/G1 phase at 0.5 ug/ml after 4 hrs using propidium iodide staining by flow cytometric analysis (reference value: 48.7%); assay type: functional
HCT-116 [16] = assay: Cell cycle arrest in human HCT116 cells assessed as accumulation at G0/G1 phase at 0.5 ug/ml after 24 hrs using propidium iodide staining by flow cytometric analysis (reference value: 48.7%); assay type: functional
HCT-116 [17] = assay: Cell cycle arrest in human HCT116 cells assessed as accumulation at S phase at 0.5 ug/ml after 4 hrs using propidium iodide staining by flow cytometric analysis (reference value: 29.1%); assay type: functional
[18] = target: DNA topoisomerase 2-alpha (Homo sapiens) (UniProt P11388); details: 100 ug/ml
[19] = target: T1, DNA topoisomerase 1 (Homo sapiens); details: 18 to 36 uM

Row | Structure (SMILES) | inhibition of growth at 0.6 µg/mL (HepG2 [1]) | pIC50 (HCT-116 [2]) | pIC50 (HepG2 [3]) | pIC50 (HCT-116 [4]) | pIC50 (HepG2 [5]) | also measured
1 | COc1ccc2c(c[n+]3c4c2ccc2c5c(cc(c24)CC3)OCO5)c1OC(=O)c1ccc(F)cc1 | 70.3% |  |  |  |  | 
2 | COc1ccc2c(c[n+]3c4c2ccc2c5c(cc(c24)CC3)OCO5)c1OC(=O)c1ccc(F)c([N+](=O)[O-])c1 | 69.6% |  |  |  |  | 
3 | COc1ccc2c(c[n+]3c4c2ccc2c5c(cc(c24)CC3)OCO5)c1OCc1ccccc1 | 53.3% |  |  |  |  | 
4 | COc1ccc(C(=O)Oc2c(OC)ccc3c2c[n+]2c4c3ccc3c5c(cc(c34)CC2)OCO5)cc1 | 84.5% | 6.41 | 6.36 | 6.37 | 6.39 | 
5 | COc1ccc2c(c[n+]3c4c2ccc2c5c(cc(c24)CC3)OCO5)c1OS(=O)(=O)c1ccccc1 | 56.2% |  |  |  |  | 
6 | COc1ccc2c(c[n+]3c4c2ccc2c5c(cc(c24)CC3)OCO5)c1OC(=O)c1ccccc1.[Cl-] | 86.6% | 5.25 | 6.33 | 6.39 | 6.85 | Activity (HCT-116 [6]): 29.3%; inhibition [7]: Active; Activity (HCT-116 [8]): 73.3%; Activity (HCT-116 [9]): 2.29%; IC50 (MCF7): 2.5 µg/mL; Activity (HCT-116 [10]): 24.6%; Activity (HCT-116 [11]): 45.9%; Activity (HCT-116 [12]): 51.8%; IC50 [13]: 3.66 µg/mL; inhibition [14]: Active; Activity (HCT-116 [15]): 13.2%; Activity (HCT-116 [16]): 2.18%; Activity (HCT-116 [17]): 57.5%
7 | COc1ccc2c(c[n+]3c4c2ccc2c5c(cc(c24)CC3)OCO5)c1OC(=O)c1ccc2c(c1)OCO2 | 88.6% | 5.51 | 6.38 | 6.35 | 6.66 | 
8 | COc1ccc2c(c[n+]3c4c2ccc2c5c(cc(c24)CC3)OCO5)c1OCc1ccc(F)cc1F | 50.7% |  |  |  |  | 
9 | COc1ccc2c(c[n+]3c4c2ccc2c5c(cc(c24)CC3)OCO5)c1OC(=O)c1ccc(C)cc1 | 63.7% |  |  |  |  | 
10 | COc1ccc2c(c[n+]3c4c2ccc2c5c(cc(c24)CC3)OCO5)c1O | 50% |  |  |  |  | 
11 | COc1ccc2c(c[n+]3c4c2ccc2c5c(cc(c24)CC3)OCO5)c1OC | 53.4% | 6.25 | 5.92 | 5.77 | 6.15 | 
12 | COc1ccc2c(c[n+]3c4c2ccc2c5c(cc(c24)CC3)OCO5)c1OC(=O)c1ccc(F)cc1F | 92.5% | 5.51 | 6.21 | 6.41 | 6.89 | 
13 | COc1cc([C@@H]2c3cc4c(cc3[C@@H](O[C@@H]3O[C@@H]5CO[C@@H](C)O[C@H]5[C@H](O)[C@H]3O)[C@H]3COC(=O)[C@H]23)OCO4)cc(OC)c1O |  |  |  |  |  | inhibition [18]: Active
14 | COc1ccc2c(c[n+]3c4c2ccc2c5c(cc(c24)CC3)OCO5)c1OC(=O)c1ccccc1F | 93.7% | 6.38 | 6.03 | 6.55 | 6.82 | 
15 | COc1cccc2c1C(=O)c1c(O)c3c(c(O)c1C2=O)C[C@@](O)(C(=O)CO)C[C@@H]3O[C@H]1C[C@H](N)[C@H](O)[C@H](C)O1 [DOXORUBICIN] |  |  |  |  |  | IC50 [13]: 24.4 µg/mL (≈ 44.9 µM)
16 | COc1ccc(C(=O)Oc2c(OC)ccc3c2c[n+]2c4c3ccc3c5c(cc(c34)CC2)OCO5)cc1[N+](=O)[O-] | 53.6% |  |  |  |  | 
17 | CCCCOc1c(OC)ccc2c1c[n+]1c3c2ccc2c4c(cc(c23)CC1)OCO4 | 62.6% |  |  |  |  | 
18 | COc1cc(C(=O)Oc2c(OC)ccc3c2c[n+]2c4c3ccc3c5c(cc(c34)CC2)OCO5)cc(OC)c1OC | 86.5% | 6.04 | 6.42 | 6.43 | 6.49 | 
19 | COc1ccc2c(c[n+]3c4c2ccc2c5c(cc(c24)CC3)OCO5)c1OS(=O)(=O)c1ccc(NC(C)=O)cc1 | 8.9% |  |  |  |  | 
20 | COc1ccc2c(c[n+]3c4c2ccc2c5c(cc(c24)CC3)OCO5)c1OC(=O)c1ccccc1Cl | 62.3% |  |  |  |  | 
21 | COc1ccc2c(c[n+]3c4c2ccc2c5c(cc(c24)CC3)OCO5)c1OC(C)=O | 88.7% | 7.05 | 6.00 | 6.08 | 6.72 | 
22 | CCOc1c(OC)ccc2c1c[n+]1c3c2ccc2c4c(cc(c23)CC1)OCO4 | 41.9% |  |  |  |  | 
23 | COc1ccc2c(c[n+]3c4c2ccc2c5c(cc(c24)CC3)OCO5)c1OC(=O)c1ccc(C)c([N+](=O)[O-])c1 | 50.9% |  |  |  |  | 
24 | CC[C@@]1(O)C(=O)OCc2c1cc1n(c2=O)Cc2cc3cc(O)ccc3nc2-1 [HYDROXYCAMPTOTHECIN] | 85.4% |  |  |  |  | inhibition [19]: Active
